EP2 antag: blocks the human prostaglandin E2 receptor EP2. AID 1422. C6 glioma cells expressing human EP2, cAMP TR-FRET; cells stimulated with saturating PGE2. P43116. inhibition, % at 25 µM. 260,000 compounds, 0.52% hits;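 active = percent inhibition above 40 after rounding to a whole number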;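 note: rat C6 glioma host cells with rolipram phosphodiesterase inhibitor present; the protocol text gives 20 µM as final concentration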
Target sequence (P43116 whole entry, looked up): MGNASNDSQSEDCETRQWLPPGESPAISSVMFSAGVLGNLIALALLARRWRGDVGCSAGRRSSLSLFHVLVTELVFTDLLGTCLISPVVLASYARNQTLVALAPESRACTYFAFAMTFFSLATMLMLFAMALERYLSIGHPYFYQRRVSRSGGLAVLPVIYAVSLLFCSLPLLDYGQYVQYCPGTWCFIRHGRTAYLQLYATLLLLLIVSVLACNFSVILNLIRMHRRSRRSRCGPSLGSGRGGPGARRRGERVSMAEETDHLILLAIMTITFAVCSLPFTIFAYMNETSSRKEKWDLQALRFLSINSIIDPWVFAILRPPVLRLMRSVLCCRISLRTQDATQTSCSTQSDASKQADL
Granule exo inh: blocks lytic granule exocytosis; TALL-104 LAMP-1 surface exposure, flow cytometry; cells stimulated with thapsigargin and PMA; inhibition, % at 10 µM; 360,000 compounds, 0.66% hits; AID 651702;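 active = inhibition above about 55%, limit read from the data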
MC4R ag barr: agonists of human melanocortin 4 receptor (MC4R) beta-arrestin | P32245 | U2OS MC4R beta-arrestin complementation, luminescence; percent of melanotan II response, DMSO zero | activation, % at 8.9 µM | 360,000 compounds, 0.98% hits | AID 540308;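 active = activation above a per-plate cutoff, the mean activation of sample wells on that plate plus 3 SD, cut at about 8% in these data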
MC4R antag cAMP: antagonists of human melanocortin 4 receptor (MC4R); P32245; inhibition, % at 6.5 µM; MC4R-expressing cells, MTII-stimulated cAMP, LANCE TR-FRET; 360,000 compounds, 0.48% hits;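 active = inhibition above its plate's cutoff, the mean of tested wells on that plate plus 3 SD, cut at about 29% in these data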;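 note: 0% = Melanotan II alone and 100% = Melanotan II plus saturating MCL0020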
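Test system: U2OS cells stably expressing human melanocortin 4 receptor (MC4R); also added: Melanotan II challenge; compound: 6.5 µM single dose; timing: 30-min compound preincubation, 1-h Melanotan II challenge, 1-h detection, room temperature; signal: Eu-cAMP/anti-cAMP TR-FRET, emission 671 nm; repeats: one well per compound, no replicates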
EP2 modulator: EP2 receptor (human) modulation; P43116; EP2-expressing cells, cAMP HTRF FRET, PGE2 co-stimulation; induction, % at 25 µM; 260,000 compounds, 0.83% hits; AID 940;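 active = compounds whose cAMP rise, as percent of the full-agonist control response, exceeds 60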;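 note: rat C6 glioma line stably carrying human EP2 under a CMV promoter; the protocol text gives 20 µM as final concentration; 100% = response of wells given 1 µM PGE2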
T cell HTS: T cell immune modulation candidate; 2C CD8+ T cell-vesicle binding, flow cytometry; stronger effect = lower value; response (vesicle binding), % at 7 µM; 330,000 compounds, 0.068% hits; AID 2052;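 active = response, share of CD8 T cells binding vesicles, and their 90th percentile fluorescence all below set limits, cut at about 80% in these data, passing the limit was not always enough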;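 note: values below 100% mean blocked vesicle binding to the CD8+ T cells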
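Read-out – percent CD8+ FL2 mean versus row control · System – murine 2C transgenic CD8+ T lymphocytes · Times – 1.5 h cell–vesicle binding at 37 °C, then 20 min icy labelling · Control set – naked vesicles low, QL9 vesicles with vehicle high · Detection – cytometric PE anti-B7-1 and Alexa647 anti-CD8 signals after 1% paraformaldehyde fixation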
MC4R barr ag: human MC4R beta-arrestin agonism confirmation | shares compounds with MC4R ag barr | U2OS MC4R beta-arrestin recruitment, luminescence; scaled DMSO 0%, Melanotan II 100% | activation, % at 8.9 µM | 2,400 compounds, 31% hits | AID 602192;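 active = mean activation across replicates above the hit cutoff set in the earlier primary screen, cut at about 8% in these data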
MOR-DOR barr ag: OPRM1-OPRD1 heterodimer agonism counter-screen. shares compounds with MC4R ag barr. U2OS PathHunter beta-arrestin, beta-gal luminescence; percent of deltorphin B response, DMSO zero. activation, % at 9.2 µM. 2,400 compounds, 5.8% hits;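 active = mean activation across replicates exceeds the hit threshold derived in the earlier primary screen, cut at about 18% in these data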;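 note: 100% = deltorphin B at 0.9 µM final and 0% = DMSO alone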
An asterisk follows results filed as active; i = inactive; u = inconclusive; x = no result given. Sampled rows, rich in hits. Any-hit rate of the full collection: about 2.6%.

SMILES	EP2 antag	Granule exo inh	MC4R ag barr	MC4R antag cAMP	EP2 modulator	T cell HTS	MC4R barr ag	MOR-DOR barr ag
Cc1ccc2nc(-c3ccc(NC(=O)CN4C(=O)NC(C)(c5ccc(OC(F)F)cc5)C4=O)cc3)sc2c1 (stereo not drawn)	8.4	3.8	18.1*	21.1	-5.5	235.9	7.2	5.9
COc1ccc(/C=C(/NC(=O)c2cccs2)C(=O)NCc2ccco2)cc1OC	2.5	-6.0	-3.2	8.7	17.9	253.9	x	x
O=C(CSc1ccccc1)Nc1ccc(C(=O)Nc2ccc(O)cc2)cc1	4.2	-4.0	28.5*	5.3	-7.7	x	15.4*	4.5
CC(C)(C)c1ccc(C(=O)NC(=O)COC(=O)c2ccco2)cc1	x	-5.8	13.3*	-7.1	x	x	1.4	7.1
CS(=O)(=O)N(CC(=O)N1CCOCC1)Cc1ccc(Cl)cc1	7.5	-0.9	-2.0	6.3	-5.1	253.6	x	x
N#C/C(=C/c1ccco1)c1nc2ccccc2s1	7.0	u	9.6*	-6.3	-23.7	420.6	-2.7	3.9
Cc1oc(-c2cc(Cl)cc(Cl)c2)cc1C(=O)NCCc1ccccc1	8.3	2.9	1.0	-1.3	-26.9	555.0	x	x
O=c1[nH]c(CSc2nnc(Nc3ccccc3)s2)nc2ccccc12	11.1	0.1	9.7*	6.3	-8.1	121.6	2.4	2.5
CCOC(=O)C(NC(=O)Nc1ccc(Cl)cn1)(Oc1ccccc1)C(F)(F)F (stereo not drawn)	6.2	6.5	-1.1	18.8	14.4	778.6	x	x
CCOC(=O)Cc1csc(NC(=O)c2sc3nc4ccc(C)cc4cc3c2N)n1	7.3	-0.7	19.4*	-4.6	-21.9	398.3	1.5	3.6
COc1cccc(CC2(CO)CCCN(Cc3ccc(-c4ccco4)cc3)C2)c1 (stereo not drawn)	3.3	2.7	0.1	12.3	-36.1	399.1	x	x
Cn1c(=O)c(C(=O)CSc2ccccc2)c(N)n(Cc2ccccc2)c1=O	9.8	7.0	29.5*	-1.5	-29.8	534.7	0.9	8.7
NS(=O)(=O)c1ccc(CCNc2nc3c(-c4cccc(F)c4)nnn3c3ccccc23)cc1	10.5	8.3	14.6*	-51.2	-19.8	319.5	10.7*	13.4
CCOC(=O)C1CCCN(C(=O)c2cc3nc(-c4ccc5c(c4)OCO5)cc(C(F)(F)F)n3n2)C1 (stereo not drawn)	8.9	2.9	0.5	-43.2	-32.7	121.0	x	x
CN1C(=O)C(C)(C)c2cc(S(=O)(=O)N3CCCC(C(=O)Nc4ccc(Cl)cc4)C3)ccc21 (stereo not drawn)	x	0.5	-0.4	0.4	x	i	x	x
Cc1ccc(Oc2ccc(Cl)cc2NC(=O)c2ccc(F)cc2F)cc1	5.0	1.9	10.8*	-0.5	29.8	293.2	1.2	1.9
Cc1ccc(NC(=O)c2ccccc2OCC(=O)c2ccc(F)cc2)cc1	4.9	43.9	50.8*	1.9	40.6	262.2	18.4*	8.3
Cc1cccc(NC(=O)c2cccc3c2C(=O)c2ccccc2-3)c1	x	-0.4	32.7*	5.2	30.1	245.1	8.3*	9.0
O=C(COC(=O)CCN=C1NS(=O)(=O)c2ccccc21)NNC(=O)c1ccccc1	x	2.6	-1.1	7.8	x	i	x	x
CCCNc1c(NS(=O)(=O)c2ccc3c(c2)CCCC3)c(=O)oc2ccccc12	x	6.9	14.2*	6.0	x	369.9	2.8	3.0
COc1ccc(NC(=S)N/N=C/c2cccn2Cc2ccc(F)cc2)cc1	4.7	-1.2	10.4*	13.0	9.4	253.0	-0.6	4.9
O=C(COc1ccccc1Cl)Nc1ccc2oc(=O)ccc2c1	13.1	10.1	11.8*	-4.0	-19.9	547.4	6.6	6.4
O=C(OCC(=O)N1CCCC1=O)c1cc(Cl)ccc1O	x	7.1	-0.5	16.2	x	199.1	x	x

Source: PubChem BioAssay
